Data reported in ChEMBL document CHEMBL4229550, “An antimycobacterial pleuromutilin analogue effective against dormant bacilli” (Bioorg Med Chem, 2018).
In brackets after ≈: the same amount, converted by molar mass. Activity calls are given as the source filed them. No cut-off for these calls is given here.

Assays:
[1] = Selectivity index, ratio of IC50 for African green monkey Vero cells to MIC100 for replicating Mycobacterium tuberculosis H37Rv by MABA; assay type: toxicity; conditions: read-out: Selectivity Index
How it was run: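 Vero cells are cultured in EMEM with 10% FBS and exposed for 72 h to 0.78–200 µg/mL. Medium is switched to phenol-red-free EMEM, MTT is added, and formazan is read at 570 nm to give IC50. The selectivity index is Vero IC50 divided by the MABA MIC.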

[2] = tested on: Mycobacterium tuberculosis; assay: Antibacterial activity against Mycobacterium tuberculosis Erdman infected in Balb/c mouse assessed as reduction in bacterial load in lungs at 2.5 mg/kg, po for 3 weeks starting from 10 days post infection measured on day 21 post infection; assay type: functional, Erdman = ATCC 35801
How it was run: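 Female BALB/c mice, 7–8 weeks old, are aerosol-infected with Mtb Erdman. From day 10 they receive oral gavage in water for three weeks, in groups of 5. Lungs and spleens are harvested at day 21 post-infection and plated for CFU. Efficacy is the log10 reduction in lung burden versus untreated (vehicle) controls.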

Vero = assay: Cytotoxicity against African green monkey Vero cells assessed as reduction in cell viability after 72 hrs by MTT assay; assay type: cell-based; conditions: Chlorocebus sabaeus
How it was run: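 Vero cells were grown in complete EMEM with 10% FBS and exposed for 72 h to 0.78–200 µg/mL. The medium was then swapped for phenol-red-free EMEM and MTT was added. Formazan absorbance was read at 570 nm to give IC50.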

[3] = tested on: Mycobacterium tuberculosis; assay: Antibacterial activity against replicating Mycobacterium tuberculosis H37Rv incubated for 15 days under aerobic condition by MABA; assay type: functional; conditions: 360 h, read-out: MIC100
How it was run: (§1)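 Mtb H37Rv grown in 7H9/OADC at 37 °C with shaking to OD600 0.5. The 0.5-OD culture is exposed aerobically to serial dilutions for 15 days at 37 °C. Resazurin (0.02% stock) is then added for 4 h at 37 °C with shaking.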

[4] = tested on: Mycobacterium tuberculosis; assay: Bactericidal activity against non-replicating Mycobacterium tuberculosis CDC1551 expressing tdTomato infected in mouse J774A.1 cells at 2 times MIC up to 72 hrs by UV-Visible spectroscopic method; assay type: functional, organism-based
How it was run: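 J774A.1 macrophages are seeded at […] cells/well in DMEM and incubated overnight at 37 °C. They are infected with saline-washed Mtb CDC1551-tdTomato (10^6 bacteria, MOI ≈10), and extracellular bacteria are washed off with PBS. Treatment is at 2×MIC, with fluorescence emission read at 581 nm at 24, 48, 72 and 96 h. Survivors are confirmed by serial dilution and plating on 7H11.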

[5] = tested on: Mycobacterium tuberculosis; assay: Bactericidal activity against replicating Mycobacterium tuberculosis H37Rv incubated for 15 days under aerobic condition by MABA; assay type: functional; conditions: 360 h; how it was run: as §1
Staphylococcus aureus [6] = assay: Antibacterial activity against Staphylococcus aureus incubated for 24 hrs under aerobic condition by MABA; assay type: functional; conditions: read-out: MIC100
How it was run: (§2)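 Resazurin was then added from a 0.08% stock for 1 h. MIC100 was the lowest concentration where the dye stayed blue (pink means growth). Absorbance was also read at 570 and 600 nm.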

Staphylococcus aureus [7] = assay: Antibacterial activity against Staphylococcus aureus BAA 2094 incubated for 24 hrs under aerobic condition by MABA; assay type: functional; conditions: BAA 2094, 24 h, read-out: MIC100; how it was run: as §2
[8] = tested on: Mycobacterium tuberculosis; assay: Bactericidal activity against Mycobacterium tuberculosis H37Rv at 2 times MIC measured every 24 hrs up to 12 days by time kill assay relative to control; assay type: functional
How it was run: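 Mid-log H37Rv (OD 0.5) is diluted to OD 0.25 and exposed at MIC, 2×MIC or 4×MIC. Every 24 h cultures are diluted 10- to 10,000-fold and plated on 7H10/OADC agar. Plates are incubated 15 days at 37 °C before colony counts.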

Staphylococcus aureus [9] = assay: Antibacterial activity against Staphylococcus aureus BAA 1683 incubated for 24 hrs under aerobic condition by MABA; assay type: functional; conditions: BAA 1683, 24 h, read-out: MIC100
How it was run: (§3)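 Mid-log cultures at OD 0.5 were exposed to serial dilutions under aerobic conditions at 37 °C for 24 h. Resazurin was then added from a 0.08% stock for 1 h. MIC100 was the lowest concentration where the dye stayed blue (pink means growth). Absorbance was also read at 570 and 600 nm.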

Acinetobacter baumannii [10] = assay: Bactericidal activity against Acinetobacter baumannii ATCC 19606 incubated for 24 hrs under aerobic condition by MABA; assay type: functional; conditions: ATCC 19606 = CIP 70.34 = JCM 6841, 24 h
Klebsiella pneumoniae [11] = assay: Antibacterial activity against Klebsiella pneumoniae ATCC 12019 incubated for 24 hrs under aerobic condition by MABA; assay type: functional; conditions: ATCC 12019, 24 h, read-out: MIC100; how it was run: as §3
Staphylococcus aureus [12] = assay: Bactericidal activity against Staphylococcus aureus incubated for 24 hrs under aerobic condition by MABA; assay type: functional
Bacillus subtilis [13] = assay: Antibacterial activity against Bacillus subtilis ATCC 6051 incubated for 24 hrs under aerobic condition by MABA; assay type: functional; conditions: ATCC 6051, 24 h, read-out: MIC100; how it was run: as §3
Enterococcus faecalis [14] = assay: Bactericidal activity against Enterococcus faecalis ATCC 349 incubated for 24 hrs under aerobic condition by MABA; assay type: functional; conditions: ATCC 349, 24 h
Enterococcus faecalis [15] = assay: Bactericidal activity against Enterococcus faecalis ATCC 19433 incubated for 24 hrs under aerobic condition by MABA; assay type: functional; conditions: ATCC 19433, 24 h
Streptococcus salivarius [16] = assay: Antibacterial activity against Streptococcus salivarius […] incubated for 24 hrs under aerobic condition by MABA; assay type: functional; conditions: read-out: MIC100; how it was run: as §2
Enterococcus faecalis [17] = assay: Antibacterial activity against Enterococcus faecalis ATCC 349 incubated for 24 hrs under aerobic condition by MABA; assay type: functional; conditions: ATCC 349, 24 h, read-out: MIC100; how it was run: as §3
Staphylococcus aureus [18] = assay: Antibacterial activity against Staphylococcus aureus ATCC 25923 incubated for 24 hrs under aerobic condition by MABA; assay type: functional; conditions: ATCC 25923, 24 h, read-out: MIC100; how it was run: as §3
Staphylococcus aureus [19] = assay: Antibacterial activity against Staphylococcus aureus BAA 44 incubated for 24 hrs under aerobic condition by MABA; assay type: functional; conditions: BAA 44, 24 h, read-out: MIC100; how it was run: as §3
Erythrocyte = assay: Hemolytic activity in sheep erythrocytes after 2 hrs; assay type: ADME, cell-based; conditions: Ovis aries
How it was run: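 Washed heparinized sheep erythrocytes at 3% in buffer pH 7.4 were treated with 2–200 µg/mL for 2 h at 37 °C with gentle shaking. Triton X-100 (0.01–1%) was the positive control and PEG:H2O diluent the negative control. Released hemoglobin was read at OD540 and % hemolysis calculated against both controls.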

Staphylococcus aureus [20] = assay: Bactericidal activity against Staphylococcus aureus ATCC 25923 incubated for 24 hrs under aerobic condition by MABA; assay type: functional; conditions: ATCC 25923, 24 h
[21] = tested on: Mycobacterium tuberculosis; assay: Antibacterial activity against Mycobacterium tuberculosis; assay type: functional; conditions: read-out: MIC100; how it was run: as §1
Streptococcus pneumoniae [22] = assay: Bactericidal activity against Streptococcus pneumoniae ATCC 6301 incubated for 24 hrs under aerobic condition by MABA; assay type: functional; conditions: ATCC 6301, 24 h
Escherichia coli [23] = assay: Inhibition of protein translation/transcription in Escherichia coli S30 cell extract at 0.1 ug/ml using circular DNA with pBESTluc after 60 mins by luciferase reporter gene assay; assay type: functional
How it was run: (§4)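 Coupled transcription/translation used E. coli S30 extract, amino acid mix and premix, with the pBESTluc template carrying firefly luciferase under the tac promoter. Compounds were added in DMSO and reactions were started with DNA. Incubation was 60 min at 37 °C, stopped on ice, and luciferase was read after adding assay substrate.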

Streptococcus salivarius [24] = assay: Bactericidal activity against Streptococcus salivarius ATCC 6301 incubated for 24 hrs under aerobic condition by MABA; assay type: functional; conditions: ATCC 6301, 24 h
Clostridioides difficile = assay: Bactericidal activity against Clostridium difficile ATCC 700057 incubated for 24 hrs […] by MABA; assay type: functional; conditions: ATCC 700057, 24 h
[25] = tested on: Mycolicibacterium smegmatis; assay: Bactericidal activity against Mycobacterium smegmatis ATCC 607 incubated for 48 hrs under aerobic condition by MABA; assay type: functional; conditions: ATCC 607, 48 h
Klebsiella pneumoniae [26] = assay: Bactericidal activity against Klebsiella pneumoniae ATCC 12019 incubated for 24 hrs under aerobic condition by MABA; assay type: functional; conditions: ATCC 12019, 24 h
[27] = tested on: Mycolicibacterium smegmatis; assay: Antibacterial activity against Mycobacterium smegmatis ATCC 607 incubated for 48 hrs under aerobic condition by MABA; assay type: functional; conditions: ATCC 607, 48 h, read-out: MIC100
How it was run: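 Mid-log culture at OD 0.5 was incubated with serial dilutions aerobically at 37 °C for 48 h. Resazurin was then added from a 0.08% stock for 1 h. MIC100 was the lowest concentration that stayed blue; absorbance was also read at 570/600 nm.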

Staphylococcus aureus [28] = assay: Bactericidal activity against Staphylococcus aureus BAA 2094 incubated for 24 hrs under aerobic condition by MABA; assay type: functional; conditions: BAA 2094, 24 h
Staphylococcus aureus [29] = assay: Bactericidal activity against Staphylococcus aureus BAA 1683 incubated for 24 hrs under aerobic condition by MABA; assay type: functional; conditions: BAA 1683, 24 h
Escherichia coli [30] = assay: Antibacterial activity against Escherichia coli ATCC 10798 incubated for 24 hrs under aerobic condition by MABA; assay type: functional; conditions: ATCC 10798, 24 h, read-out: MIC100; how it was run: as §3
Acinetobacter baumannii [31] = assay: Antibacterial activity against Acinetobacter baumannii ATCC 19606 incubated for 24 hrs under aerobic condition by MABA; assay type: functional; conditions: ATCC 19606 = CIP 70.34 = JCM 6841, 24 h, read-out: MIC100; how it was run: as §3
[32] = Metabolic stability in Sprague-Dawley rat liver microsomes at 500 ng/ml preincubated for 5 mins followed by NADPH addition […] by C-MS/MS analysis; assay type: ADME, microsome; conditions: 10 min
Enterococcus faecalis [33] = assay: Antibacterial activity against Enterococcus faecalis ATCC 19433 incubated for 24 hrs under aerobic condition by MABA; assay type: functional; conditions: ATCC 19433, 24 h, read-out: MIC100; how it was run: as §3
Escherichia coli [34] = assay: Inhibition of protein translation/transcription in Escherichia coli S30 cell extract at 0.5 ug/ml using circular DNA with pBESTluc after 60 mins by luciferase reporter gene assay; assay type: functional; how it was run: as §4
Staphylococcus aureus [35] = assay: Bactericidal activity against Staphylococcus aureus BAA 44 incubated for 24 hrs under aerobic condition by MABA; assay type: functional; conditions: BAA 44, 24 h
Bacillus subtilis [36] = assay: Bactericidal activity against Bacillus subtilis ATCC 6051 incubated for 24 hrs under aerobic condition by MABA; assay type: functional; conditions: ATCC 6051, 24 h
Streptococcus pneumoniae [37] = assay: Antibacterial activity against Streptococcus pneumoniae ATCC 6301 incubated for 24 hrs under aerobic condition by MABA; assay type: functional; conditions: ATCC 6301, 24 h, read-out: MIC100; how it was run: as §3
Escherichia coli [38] = assay: Bactericidal activity against Escherichia coli ATCC 10798 incubated for 24 hrs under aerobic condition by MABA; assay type: functional; conditions: ATCC 10798, 24 h

NNC(=O)c1ccncc1 [ISONIAZID]
selectivity ratio [1]: > 2000 | log(activity) [2]: 4.22 | IC50 (Vero): > 200 µg/mL | MIC [3]: 0.04 to 0.1 µg/mL (≈ 0.292 to 0.729 µM) | Activity [4]: inactive | MBC [5]: 0.57 µg/mL (≈ 4.16 µM)

C=C[C@]1(C)C[C@@H](OC(=O)CSC(C)(C)CNC(=O)[C@H](N)CC(C)C)[C@]2(C)[C@H](C)CC[C@]3(CCC(=O)[C@H]32)[C@@H](C)[C@@H]1O
MIC (Staphylococcus aureus [6]): 0.4 µg/mL (≈ 0.691 µM) | MIC (Staphylococcus aureus [7]): > 25 µg/mL | Activity [8]: 100% | MIC (Staphylococcus aureus [9]): > 25 µg/mL | MBC (Acinetobacter baumannii [10]): 25 µg/mL (≈ 43.2 µM) | MIC (Klebsiella pneumoniae [11]): 25 µg/mL (≈ 43.2 µM) | selectivity ratio [1]: 16 | MBC (Staphylococcus aureus [12]): 0.8 µg/mL (≈ 1.38 µM) | MIC (Bacillus subtilis [13]): 12.5 µg/mL (≈ 21.6 µM) | MBC (Enterococcus faecalis [14]): > 25 µg/mL | MBC (Enterococcus faecalis [15]): 25 µg/mL (≈ 43.2 µM) | MIC (Streptococcus salivarius [16]): 6.25 µg/mL (≈ 10.8 µM) | MIC (Enterococcus faecalis [17]): > 25 µg/mL | MIC (Staphylococcus aureus [18]): > 25 µg/mL | MIC (Staphylococcus aureus [19]): > 25 µg/mL | IC50 (Erythrocyte): > 200 µM | MBC (Staphylococcus aureus [20]): > 25 µg/mL | MIC [21]: < 6.25 µg/mL | MBC (Streptococcus pneumoniae [22]): > 25 µg/mL | inhibition (Escherichia coli [23]): Active | MBC (Streptococcus salivarius [24]): > 25 µg/mL | MBC (Clostridioides difficile): 1.56 µg/mL (≈ 2.69 µM) | MBC [25]: > 25 µg/mL | MBC (Klebsiella pneumoniae [26]): > 25 µg/mL | MIC [27]: 6.25 µg/mL (≈ 10.8 µM) | MBC (Staphylococcus aureus [28]): > 25 µg/mL | MBC (Staphylococcus aureus [29]): > 25 µg/mL | MIC (Escherichia coli [30]): 12.5 µg/mL (≈ 21.6 µM) | IC50 (Vero): 25 µg/mL (≈ 43.2 µM) | MIC (Acinetobacter baumannii [31]): 12.5 µg/mL (≈ 21.6 µM) | Stability [32]: Unstable | MIC (Enterococcus faecalis [33]): 12.5 µg/mL (≈ 21.6 µM) | inhibition (Escherichia coli [34]): Active | MBC (Staphylococcus aureus [35]): > 25 µg/mL | MBC (Bacillus subtilis [36]): 25 µg/mL (≈ 43.2 µM) | MIC (Streptococcus pneumoniae [37]): 25 µg/mL (≈ 43.2 µM) | MBC (Escherichia coli [38]): > 25 µg/mL | MBC [5]: 1.46 µg/mL (≈ 2.52 µM)
